Screening results (PubChem BioAssay)
aSyn UTR inh – MLPCN primary screen, SNCA 5' untranslated region. AID 1813. alpha-synuclein 5'UTR reporter, inhibitor activity. inhibition, % (tested at 7.5 µM). 300,000 tested, 0.82% active; in the data active = inhibition above about 60%;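 note: H4 neuroglioblastoma cells stably carrying SNCA 5'UTR luciferase fusion; 0% = DMSO wells and 100% = positive control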
EWS-Fli inh – EWS/Fli transcriptional activity inhibition; A673 NR0B1-luciferase reporter, viability-normalised; inhibition, % at 12.6 µM; 350,000 tested, 0.67% active;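 active = mean inhibition of at least 50% after viability correction, with every replicate also passing that limit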;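 note: firefly luciferase signal divided by Alamar Blue viability fluorescence both relative to DMSO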
Shn3 inh set2 – Schnurri-3 reporter inhibition in Clone20 osteoblasts. Clone20 osteoblast Shn3 3'UTR firefly luciferase, 24 h. inhibition, % at 12.5 µM. 360,000 tested, 0.52% active;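 active = mean inhibition of at least 75% with every replicate also reaching 75%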;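 note: 0% = median of neutral control wells and 100% = pilot-screen positive control compound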
PAX8 inh HTS – inhibitors of PAX8 transcriptional activity in RMG-I cells; AID 652154; RMG-I TPO-luciferase reporter, SteadyGlo, 24 h; inhibition, % at 12.6 µM; 360,000 tested, 1.2% active;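 active = mean replicate inhibition at least 60% with every replicate also reaching 60%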;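 note: luciferase light reporting Pax8 driven TPO promoter activity; plate controls were median of neutral control wells for no effect and mitoxantrone controls for full effect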
EBV LMP1 NFkB – reduces LMP1-driven NF-kappaB luciferase signal. LMP1-induced NF-kappaB luciferase reporter cells, luminescence. inhibition, % at 12.5 µM. 350,000 tested, 0.69% active. AID 504558; in the data active = inhibition above about 41%;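 note: 0% = neutral control wells and 100% = reference inhibitor control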
FN deposition inh – fibronectin deposition inhibition; inhibition, % at 12.6 µM; 350,000 tested, 0.086% active; AH1F fibroblasts, Alexa488-fibronectin deposition fluorescence, overnight;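 active = mean inhibition across replicates of 30% or more, regardless of how many single replicates reach that level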;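 note: positive control wells lacked labelled fibronectin entirely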
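Material: AH1F fibroblast monolayer depositing Alexa488-labelled fibronectin into matrix | Input: 10000 AH1F cells/well | Medium: DMEM plus 2% serum, read in PBS | Reagent: Alexa488-fibronectin, 24 nM final in well | Compound dosing: One dose per compound, pinned | Schedule: 1 h adhesion, overnight exposure | Measured by: Fluorescence at 485 nm excitation, 525 nm emission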
Active calls of the source: *; ? = inconclusive; / = no result shown. Rows were chosen to be rich in hits. Some 2.1% of all compounds tested hit in one or more screens of this group.

SMILES	aSyn UTR inh	EWS-Fli inh	Shn3 inh set2	PAX8 inh HTS	EBV LMP1 NFkB	FN deposition inh
CCn1c2ccccc2c2cc(NC(=O)CNCc3ccccc3OC)ccc21	-15.6	56.8*	19.3	16.0	13.3	14.2
O=C(C[C@@H]1C[C@H]2c3cc(NS(=O)(=O)c4ccc(F)cc4)ccc3O[C@H]2[C@H](CO)O1)NCc1ccccc1F	/	49.0	/	33.4	/	3.3
COc1ccccc1-c1cnc2c(c1)C(=O)N([C@H](C)CO)C[C@@H](C)[C@@H](CN(C)C(=O)c1cccnc1)O2	/	3.4	/	-27.5	/	/
COC(=O)CCS(=O)(=O)c1nc(-c2ccccc2)cc(C(F)(F)F)n1	-73.2	/	76.1	/	-37.2	/
Cn1c(CCN2CCN(c3ccccn3)CC2)nc2cc(NS(=O)(=O)c3ccccc3)ccc21	-25.2	/	49.4	72.2*	8.1	0.8
Cn1nnnc1Sc1ncnc2scc(-c3ccc(Br)cc3)c12	/	43.4	96.0*	99.5*	15.3	6.6
CC[C@]12c3[nH]c4cc(CCC(=O)N(C)C)ccc4c3CCN1C(=O)[C@@H](CC(=O)NC/C=C(\C)CCC=C(C)C)C[C@@H]2C(=O)N1CCN(C(=O)c2ccco2)CC1	/	/	86.5*	/	15.3	/
CCN1C(=O)CC(C(C)C)N(C2CCCC2)c2nc(Nc3ccc(C(=O)NC4CCN(C)CC4)cc3OC)ncc21 (stereo unspecified)	/	/	-55.5	/	-20.2	/
O=C(C[C@@H]1C=C[C@@H](NC(=O)c2cccc(F)c2)[C@H](CO)O1)Nc1nccs1	/	5.0	/	-8.0	/	-0.4
COc1ccc(S(=O)(=O)Nc2ccc3c(c2)C(=O)N([C@H](C)CO)C[C@H](C)[C@H](CN(C)Cc2ccccc2)OCCCC[C@@H](C)O3)cc1	/	-11.5	/	-14.5	/	-0.1
Cc1cc2c(c(C)c1CCO[C@@H]1O[C@H](CO)[C@@H](O)[C@H](O)[C@H]1O)C(=O)[C@@H](C)[C@@H]2O	/	-15.4	-26.5	85.7*	-3.5	2.7
Cc1ccc(-c2ccc([C@H]3[C@@H](CO)N4CCCCN(S(=O)(=O)c5cccc(C)c5)C[C@H]34)cc2)cc1	/	1.3	/	72.7*	/	/
CCN(CC)CCN(C(=O)c1cc2c(ccc3ccccc32)oc1=O)c1nc2cc3c(cc2s1)OCCO3	78.2*	-26.1	47.5	-26.8	-17.1	-2.3
C[C@H](CO)N1C[C@H](C)[C@H](CN(C)S(=O)(=O)c2cccs2)Oc2c(NC(=O)Nc3ccc(F)cc3)cccc2C1=O	/	-14.8	/	67.7*	/	9.0
CCc1nnc(NC(=O)CCS(=O)(=O)c2ccc(C)cc2)s1	-21.9	-36.3	-7.2	64.2*	2.7	-6.2
CCNC(=O)C[C@@H]1CC[C@H]2[C@H](COc3ccc(NC(=O)C4CCOCC4)cc3C(=O)N2C)O1	/	-7.7	/	-6.5	/	-4.1
Cn1c(=N)n(CC(=O)c2ccc(F)cc2)c2ccccc21	75.7*	77.6*	59.5	-49.3	14.9	1.4
CCOC(=O)CS(=O)(=O)c1nc(-c2ccc(F)cc2)cc(C(F)(F)F)n1	-32.8	/	96.7*	/	69.0*	/
O=S(=O)(Cc1ccccc1)N1CCCCN2[C@H](CO)[C@H](c3ccc(-c4ccccc4)cc3)[C@@H]2C1	/	-0.8	/	-12.9	/	/
CC(=O)N1c2ccc(S(=O)(=O)N3CCC(C(=O)Nc4cccc(C(F)(F)F)c4)CC3)cc2CC1C (stereo unspecified)	18.4	26.0	92.7*	27.6	/	10.9
CCOc1ccc(/C=C/C(=O)Nc2ccc(C(N)=O)cc2)cc1OC	-17.2	/	12.8	/	9.5	/
CCC(=O)Nc1cccc(C(=O)/C=C/c2ccc(F)cc2)c1	-52.6	-0.2	1.2	?	-7.7	4.1
COc1ccc2nc(C)cc(Nc3ccc(N4CCN(C)CC4)cc3)c2c1	-87.2	80.2*	-16.7	58.6	-9.4	16.1
C[C@@H]1CCCCO[C@@H](CN(C)CC2CCCCC2)[C@@H](C)CN([C@H](C)CO)C(=O)c2cc(NC(=O)Nc3ccc(C(F)(F)F)cc3)ccc2O1	/	-11.3	/	-20.7	/	9.3
CN(Cc1ccccc1)Cc1c(O)ccc2ccccc12	15.1	12.3	-19.3	2.2	-11.9	-2.5
SMILES	aSyn UTR inh	EWS-Fli inh	Shn3 inh set2	PAX8 inh HTS	EBV LMP1 NFkB	FN deposition inh
CCOc1ccc(C(NC(=O)CC)c2c(O)ccc3ccccc23)cc1 (stereo unspecified)	13.4	13.9	-7.6	22.6	-1.4	10.5
CC1(C)CC(=O)C=C(NCCN2CCN(C(=S)Nc3ccccc3)CC2)C1	-1.0	6.8	40.6	-0.5	69.7*	-5.5
COCCn1c(C)cc(C(=O)COC(=O)C23CC4CC(CC(O)(C4)C2)C3)c1C	30.5	/	-8.7	/	41.7*	2.8
Brc1ccc(C2=Nn3c(nnc3-c3n[nH]c4c3CCC4)SC2)cc1	86.0*	/	-24.2	/	26.4	/
Cc1ccc(/C=C/c2onc(C)c2S(=O)(=O)N2CCC(C(=O)N3CCN(C)CC3)CC2)cc1	15.9	/	19.6	-1.9	1.6	2.2
COc1cc(/C=N/Nc2nc(Nc3ccccc3)nc(-n3nc(C)cc3C)n2)cc(OC)c1OC	-67.6	1.7	53.9	80.3*	13.4	17.9
O=Cc1cc2ccccc2nc1SCc1ccc(Cl)cc1	95.2*	/	6.4	/	2.4	/
Cc1ccc(S(=O)(=O)Nc2ccc3c(c2)C(=O)N([C@H](C)CO)C[C@@H](C)[C@@H](CN(C)C(=O)C2CCCCC2)OCCCC[C@@H](C)O3)cc1	/	7.2	/	19.0	/	-5.0
CCCCCCCNC(=O)C1(CC2CC(c3cccc(Br)c3)=NO2)CCNCC1 (stereo unspecified)	-8.8	40.8	90.9*	80.3*	-32.6	3.7
COc1ccc(Nc2nc(-c3ccccc3)nc3ccccc23)cc1S(=O)(=O)N1CCOCC1	4.8	13.5	/	65.1*	9.5	3.1
O=C(OCCN1C(=O)c2cccc3c(N4CCOCC4)ccc(c23)C1=O)c1ccc(Cl)cc1	52.8	/	-0.5	61.4*	16.4	7.3
Cc1ccccc1CN1C(=O)c2ccccc2C1c1nnnn1-c1ccc2c(c1)OCCO2 (stereo unspecified)	/	60.7*	/	25.0	/	-3.5
C[C@H]1CN([C@@H](C)CO)S(=O)(=O)c2ccc(-c3ccncc3)cc2O[C@H]1CN(C)C(=O)C1CCC1	/	-11.2	/	/	/	/
C[C@H]1CN([C@@H](C)CO)C(=O)c2cccc(NC(=O)Nc3cccc4ccccc34)c2O[C@@H]1CN(C)C(=O)Nc1ccc(C(F)(F)F)cc1	/	8.0	/	74.3*	/	/
COc1ccccc1CN1[C@H](CO)[C@H]2c3ccccc3N(C(=O)c3ccncc3)C[C@H]21	/	6.9	/	11.9	/	/
COc1ccc(OC)c(Nc2cc(C)nc3ccc(C)cc23)c1	62.9*	57.2*	45.7	30.1	7.5	18.0
CC(=O)N(C)C1=C(N2CCOCC2)C(=O)c2ccccc2C1=O	76.2*	/	77.5	/	30.0	/
CN(C)c1ccc2c(c1)[C@H]1C[C@@H](CC(=O)NCc3ccc(Oc4ccccc4)cc3)O[C@@H](CO)[C@H]1O2	/	17.9	/	24.1	/	-1.0
Cn1cnc2nc[nH]c2c1=S	/	-1.8	10.0	-3.2	-1.6	-9.7
Cn1nnnc1Sc1ncnc2scc(-c3cccc4ccccc34)c12	/	1.5	-4.3	40.1	5.0	14.0
